Assay results as given in ChEMBL document CHEMBL1133729, “Design, synthesis, and structure-activity relationships of phthalimide-phenylpiperazines: a novel series of potent and selective alpha(1)(a)-adrenergic receptor antagonists” (J Med Chem, 2000).

Experiments:
[1] = target: T1, Alpha-2B adrenergic receptor (Rattus norvegicus) (UniProt P19328); assay: Compound at 1 uM was tested for the inhibition of radioligand [3H]yohimbine binding to rat alpha-2B adrenergic receptor
T1 sequence (whole entry): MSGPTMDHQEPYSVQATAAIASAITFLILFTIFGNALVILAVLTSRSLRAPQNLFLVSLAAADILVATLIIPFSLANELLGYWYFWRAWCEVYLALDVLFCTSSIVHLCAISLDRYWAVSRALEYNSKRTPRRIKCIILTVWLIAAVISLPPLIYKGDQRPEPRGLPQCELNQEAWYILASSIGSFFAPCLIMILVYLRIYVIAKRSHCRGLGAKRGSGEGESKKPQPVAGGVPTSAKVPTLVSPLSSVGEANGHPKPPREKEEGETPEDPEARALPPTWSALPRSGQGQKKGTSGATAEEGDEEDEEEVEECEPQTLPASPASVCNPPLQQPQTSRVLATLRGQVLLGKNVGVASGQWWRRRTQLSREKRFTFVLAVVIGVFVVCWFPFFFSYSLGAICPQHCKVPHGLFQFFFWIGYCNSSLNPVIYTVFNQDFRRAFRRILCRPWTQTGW
Summary of the method: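 Rat kidney cortical membranes; [3H]yohimbine, 25 °C for 30 min, pH 7.4 Tris-HCl/NaCl/EDTA; 10 μM phentolamine for nonspecific binding. Percent inhibition at 1 μM compound, in duplicate; filtration, scintillation counting.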

[2] = target: Serotonin 1 (5-HT1) receptor (Rattus norvegicus) (UniProt P28564+P30940+P19327+P28565); assay: Compound at 1 uM was tested for the inhibition of radioligand [3H]5-HT binding to 5-hydroxytryptamine 1 receptor in rat cerebral cortex; type: tissue-based
Summary of the method: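 Rat cerebral cortex membranes; [3H]5-HT, 10 min at 37 °C, Tris-HCl/NaCl/EDTA buffer pH 7.4; 10 μM 5-HT for nonspecific binding. Filtered, washed three to four times, scintillation counted. Percent inhibition at 1 μM test compound, in duplicate.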

[3] = target: T2, 5-hydroxytryptamine receptor 1A (Homo sapiens) (UniProt P08908); assay: Compound at 1 uM was tested for the inhibition of radioligand [3H]8-OH-DPAT binding to recombinant human 5-hydroxytryptamine 1A receptor
T2 sequence (whole entry): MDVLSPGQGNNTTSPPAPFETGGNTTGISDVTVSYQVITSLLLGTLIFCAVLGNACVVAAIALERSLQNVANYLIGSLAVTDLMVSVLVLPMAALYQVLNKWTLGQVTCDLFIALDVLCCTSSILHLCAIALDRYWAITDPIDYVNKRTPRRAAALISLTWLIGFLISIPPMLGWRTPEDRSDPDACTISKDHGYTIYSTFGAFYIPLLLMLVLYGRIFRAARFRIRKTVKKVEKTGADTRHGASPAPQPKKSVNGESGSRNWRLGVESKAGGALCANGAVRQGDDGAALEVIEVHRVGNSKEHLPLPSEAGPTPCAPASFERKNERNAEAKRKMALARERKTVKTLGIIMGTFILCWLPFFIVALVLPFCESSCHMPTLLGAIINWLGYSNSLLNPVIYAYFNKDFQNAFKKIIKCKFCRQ

[4] = target: T3, Alpha-2A adrenergic receptor (Homo sapiens) (UniProt P08913); assay: Compound at 1 uM was tested for the inhibition of radioligand [3H]MK-912 binding to recombinant human alpha-2A adrenergic receptor
T3 sequence (whole entry): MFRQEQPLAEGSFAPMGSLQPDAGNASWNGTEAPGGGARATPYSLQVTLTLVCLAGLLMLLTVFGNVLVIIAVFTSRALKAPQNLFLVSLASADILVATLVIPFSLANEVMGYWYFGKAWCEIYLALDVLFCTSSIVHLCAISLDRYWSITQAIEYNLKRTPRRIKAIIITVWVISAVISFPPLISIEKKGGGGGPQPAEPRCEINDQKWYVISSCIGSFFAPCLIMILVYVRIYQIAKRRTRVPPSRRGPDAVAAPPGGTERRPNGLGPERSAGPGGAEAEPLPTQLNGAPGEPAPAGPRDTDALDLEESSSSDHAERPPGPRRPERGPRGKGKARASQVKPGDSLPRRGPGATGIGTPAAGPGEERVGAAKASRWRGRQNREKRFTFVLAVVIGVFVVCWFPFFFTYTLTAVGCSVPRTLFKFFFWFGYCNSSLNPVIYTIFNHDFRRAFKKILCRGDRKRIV
Summary of the method: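 Recombinant human α2a or α2c receptors in CHO cell membranes; [3H]MK912, 60 min at 25 °C in 50 mM Tris-HCl, 150 mM NaCl, 5 mM EDTA, pH 7.4; WB4101 (10 μM) for nonspecific binding. Percent inhibition at 1 μM in duplicate; filtration, scintillation counting.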

D(2) dopamine receptor = D(2) dopamine receptor (Homo sapiens, UniProt P14416); assay: Compound at 1 uM was tested for the inhibition of radioligand [3H]spiperone binding to recombinant human Dopamine receptor D2L
Summary of the method: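 D2L (human, CHO-expressed) membranes; [3H]spiperone, 25 °C, 120 min; pH 7.4 Tris-HCl/NaCl/EDTA; nonspecific with 10 μM haloperidol. Compound at 1 μM, percent inhibition in duplicate; filtration, scintillation counting.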

[5] = target: T4, D(4) dopamine receptor (Homo sapiens) (UniProt P21917); assay: Compound at 1 uM was tested for the inhibition of radioligand [3H]spiperone binding to recombinant human Dopamine receptor D4.7
T4 sequence (whole entry): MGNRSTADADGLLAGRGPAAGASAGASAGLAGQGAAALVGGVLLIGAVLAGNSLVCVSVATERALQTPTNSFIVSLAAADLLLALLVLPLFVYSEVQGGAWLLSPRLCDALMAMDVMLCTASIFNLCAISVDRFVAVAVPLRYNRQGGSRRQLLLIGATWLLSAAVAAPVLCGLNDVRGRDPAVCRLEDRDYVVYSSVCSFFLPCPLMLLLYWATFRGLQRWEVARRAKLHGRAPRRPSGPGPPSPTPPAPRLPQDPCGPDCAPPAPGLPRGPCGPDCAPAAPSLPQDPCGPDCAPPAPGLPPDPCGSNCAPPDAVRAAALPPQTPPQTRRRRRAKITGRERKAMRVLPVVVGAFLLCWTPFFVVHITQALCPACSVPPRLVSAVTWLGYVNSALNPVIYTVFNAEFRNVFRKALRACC
Summary of the method: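 Recombinant human D4.7 in CHO cell membranes; [3H]spiperone for 120 min at 25 °C, pH 7.4 Tris-HCl/NaCl/EDTA; haloperidol (10 μM) for nonspecific binding. Compound at 1 μM, percent inhibition determined in duplicate; filtration, scintillation counting.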

D(2) dopamine receptor, sequence (P14416 whole entry): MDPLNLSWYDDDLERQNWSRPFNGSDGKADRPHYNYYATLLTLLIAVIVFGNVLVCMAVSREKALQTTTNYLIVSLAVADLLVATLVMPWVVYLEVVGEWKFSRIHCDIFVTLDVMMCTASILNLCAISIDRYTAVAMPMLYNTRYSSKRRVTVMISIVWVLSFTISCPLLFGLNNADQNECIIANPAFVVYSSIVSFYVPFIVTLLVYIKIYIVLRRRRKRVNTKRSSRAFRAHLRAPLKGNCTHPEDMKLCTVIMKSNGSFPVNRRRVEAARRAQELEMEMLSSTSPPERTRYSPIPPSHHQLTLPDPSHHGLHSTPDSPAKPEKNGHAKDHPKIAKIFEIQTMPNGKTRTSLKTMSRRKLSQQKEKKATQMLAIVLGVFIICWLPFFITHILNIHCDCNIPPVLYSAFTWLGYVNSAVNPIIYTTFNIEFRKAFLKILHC

Row | Compound | inhibition [1] [%] | inhibition [2] [%] | inhibition [3] [%] | inhibition [4] [%] | inhibition (D(2) dopamine receptor) [%] | inhibition [5] [%]
1 | Cc1ccc(N2C(=O)c3ccc(C(=O)NC[C@H](O)CN4CCN(c5ccccc5OC(C)C)CC4)cc3C2=O)cc1 | 75 | 64 | 92 | 19 | 68 | 
2 | CC(C)Oc1ccccc1N1CCN(C[C@@H](O)CNC(=O)c2ccc3c(c2)C(=O)N(c2ccc(N(C)C)cc2)C3=O)CC1 | 73 | 66 | 92 | 18 | 71 | 50
3 | CCOc1ccccc1OCCN[C@H](C)Cc1ccc(OC)c(S(N)(=O)=O)c1 [TAMSULOSIN] | 86 | 62 | 115 | 82 | 53 | 21

Next, values leading:

Row | inhibition [1] [%] | inhibition [2] [%] | inhibition [3] [%] | inhibition [4] [%] | inhibition (D(2) dopamine receptor) [%] | inhibition [5] [%] | Compound
4 | 79 | 90 | 104 | 80 | 83 | 32 | COc1ccc(N2C(=O)c3ccc(C(=O)NCCCN4CCN(c5ccccc5OC(C)C)CC4)cc3C2=O)cc1
5 | 66 | 69 | 90 | 87 | 83 | 20 | Cc1ccc(N2C(=O)c3ccc(C(=O)NCCCN4CCN(c5ccccc5OC(C)C)CC4)cc3C2=O)cc1
6 | 78 | 88 | 95 | 78 | 89 | 69 | CC(C)Oc1ccccc1N1CCN(CCCNC(=O)c2ccc3c(c2)C(=O)N(c2cccc(F)c2)C3=O)CC1
7 | 70 | 49 | 98 | 29 | 55 | 43 | CC(C)Oc1ccccc1N1CCN(C[C@@H](O)CNC(=O)c2ccc3c(c2)C(=O)N(c2cccc(F)c2)C3=O)CC1
